Active and inactive are the calls of the source. The calls are words filed in the database; no cut-off is given here.
Legend:
[1] = target: T1, Nuclear receptor subfamily 1 group I member 3 (Homo sapiens, UniProt Q14994); assay: Agonist activity at CAR expressed in human HepG2 cells after 24 hrs by CYP3A4-luciferase reporter gene assay; type: cell-based; conditions: hepg2, 24 h
T1 sequence (Q14994 whole entry): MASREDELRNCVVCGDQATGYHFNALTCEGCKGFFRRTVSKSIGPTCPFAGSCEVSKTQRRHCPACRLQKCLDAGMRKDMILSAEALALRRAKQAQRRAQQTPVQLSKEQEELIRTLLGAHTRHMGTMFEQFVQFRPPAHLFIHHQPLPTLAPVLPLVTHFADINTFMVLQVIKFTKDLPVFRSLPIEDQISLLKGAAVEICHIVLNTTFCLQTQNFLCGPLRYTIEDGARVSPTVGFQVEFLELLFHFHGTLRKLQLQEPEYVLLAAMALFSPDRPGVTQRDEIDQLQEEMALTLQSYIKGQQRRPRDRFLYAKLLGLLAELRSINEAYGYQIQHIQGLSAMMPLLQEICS
How it was run: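 HepG2 cells co-transfected with CYP3A4-luc, wild-type CAR vector and pRL-TK; 24 h stabilization, then compound or DMSO (0.1%, v/v) for 24 h, with parallel androstenol (5 µM) treatment to suppress basal activity. Dual firefly/Renilla luciferase read; fold induction over vehicle (set to 1), means of three independent experiments.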

[2] = target: T1, Nuclear receptor subfamily 1 group I member 3; assay: Agonist activity at CAR in human primary hepatocytes assessed as upregulation of MDR/ABCB1 mRNA expression at 10 uM after 24 hrs by qRT-PCR method; type: cell-based, Hepatocyte
[3] = target: Nuclear receptor subfamily 1 group I member 3 (Homo sapiens, UniProt Q14994); assay: (§1) Agonist activity at human CAR3 expressed in African green monkey COS-1 cells cotransfected with RXRalpha after 24 hrs by CYP2B6-luciferase reporter gene assay; type: cell-based; conditions: for EC50: cos-1; for Activity: human, cos-1, 24 h
How it was run: (§2)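 COS-1 cells co-transfected with CYP2B6-luc, low-constitutive-activity CAR3 variant, RXRα (100 ng/well) and pRL-TK; after 24 h stabilization, compound or DMSO (0.1%, v/v) for 24 h. Firefly luciferase normalized to Renilla; fold change relative to vehicle (set to 1), means of three independent experiments.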

CAR3 (NR1I3) = CAR3 (NR1I3) (Homo sapiens, UniProt Q14994, WILDTYPEORMUTANTINASSAY1587668); assay: as §1; type: cell-based; conditions: human, COS-1 cells expressing human CAR3 and RXRalpha; read-out: Imax; how it was run: as §2
[4] = target: T2, Nuclear receptor subfamily 1 group I member 2 (Homo sapiens, UniProt O75469); assay: Agonist activity at PXR in human primary hepatocytes assessed as upregulation of UGT1A1 mRNA expression at 10 uM after 24 hrs by qRT-PCR method; type: cell-based, Hepatocyte
T2 sequence (O75469 whole entry): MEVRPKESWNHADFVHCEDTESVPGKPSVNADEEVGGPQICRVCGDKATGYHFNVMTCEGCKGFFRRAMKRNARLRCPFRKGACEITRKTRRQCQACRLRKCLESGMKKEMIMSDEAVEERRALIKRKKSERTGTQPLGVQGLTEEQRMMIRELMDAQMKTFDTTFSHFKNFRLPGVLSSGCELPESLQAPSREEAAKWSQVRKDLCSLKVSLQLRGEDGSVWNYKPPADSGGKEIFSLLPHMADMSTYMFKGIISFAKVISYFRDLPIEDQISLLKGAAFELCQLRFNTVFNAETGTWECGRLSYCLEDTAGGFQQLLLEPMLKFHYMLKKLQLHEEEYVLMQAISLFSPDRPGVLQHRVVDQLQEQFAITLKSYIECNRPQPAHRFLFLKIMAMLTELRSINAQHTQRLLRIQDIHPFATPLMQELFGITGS

Cytochrome P450 1A2 = target: T3, Cytochrome P450 1A2 (Homo sapiens, UniProt P05177); assay: Inhibition of recombinant human CYP1A2 by P450-Glo luminescence assay; type: ADME
T3 sequence (P05177 whole entry): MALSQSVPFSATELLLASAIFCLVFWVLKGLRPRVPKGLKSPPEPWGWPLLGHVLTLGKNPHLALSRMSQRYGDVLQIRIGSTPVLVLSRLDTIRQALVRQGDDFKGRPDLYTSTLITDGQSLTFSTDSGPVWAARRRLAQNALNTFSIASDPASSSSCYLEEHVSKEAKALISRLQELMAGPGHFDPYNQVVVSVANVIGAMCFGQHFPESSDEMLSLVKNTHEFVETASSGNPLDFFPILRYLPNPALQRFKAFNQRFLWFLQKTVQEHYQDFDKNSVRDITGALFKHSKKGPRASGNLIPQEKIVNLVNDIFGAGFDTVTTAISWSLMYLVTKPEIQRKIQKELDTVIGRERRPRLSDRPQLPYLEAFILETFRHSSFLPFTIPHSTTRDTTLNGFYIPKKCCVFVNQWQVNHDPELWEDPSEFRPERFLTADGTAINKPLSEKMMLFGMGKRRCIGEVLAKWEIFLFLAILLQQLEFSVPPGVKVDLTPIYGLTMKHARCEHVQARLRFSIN

[5] = target: T4, Vitamin D3 receptor (Homo sapiens) (UniProt P11473); assay: Agonist activity at VDR in human primary hepatocytes assessed as upregulation of CYP3A5 mRNA expression at 10 uM after 24 hrs by qRT-PCR method; type: cell-based; conditions: Hepatocyte
T4 sequence (whole entry): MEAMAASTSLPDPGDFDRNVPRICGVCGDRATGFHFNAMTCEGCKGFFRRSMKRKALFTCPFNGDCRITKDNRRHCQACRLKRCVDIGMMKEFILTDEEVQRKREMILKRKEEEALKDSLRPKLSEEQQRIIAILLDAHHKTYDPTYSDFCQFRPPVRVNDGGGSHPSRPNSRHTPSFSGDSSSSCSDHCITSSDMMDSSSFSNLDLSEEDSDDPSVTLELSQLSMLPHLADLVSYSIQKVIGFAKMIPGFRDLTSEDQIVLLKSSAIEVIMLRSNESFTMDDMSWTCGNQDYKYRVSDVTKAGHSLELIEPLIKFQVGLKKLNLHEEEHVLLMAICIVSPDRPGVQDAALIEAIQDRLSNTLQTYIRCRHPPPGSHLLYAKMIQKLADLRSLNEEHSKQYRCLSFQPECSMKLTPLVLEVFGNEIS

Activity [1]	Activity [2]	EC50 [3] [µM]	Activity [3]	Emax at 24 h (CAR3 (NR1I3)) [%]	Activity [4]	IC50 (Cytochrome P450 1A2) [µM]	Activity [5]	Structure (SMILES)
Dose-dependent effect	Active	4.91	Dose-dependent effect	462	Active	0.18	Active	COc1cccc(-c2nc(OC)c3ccccc3n2)c1
Dose-dependent effect	Active	6.12	Dose-dependent effect	333	Active	0.75	Active	COc1cccc(-c2nc3ccccc3c(=S)[nH]2)c1
Dose-dependent effect	Active	4.04	Dose-dependent effect	158	Active	0.42	Active	COc1cccc(-c2nc(SC)c3ccccc3n2)c1
